≈ marks a conversion by molar mass, not a printed value. Calls of active or inactive are those of the source. No cut-off for these calls is given here.
Key:
Rattus norvegicus [1] = assay: Antiinflammatory activity against carrageenan-induced foot edema in rat administered via gastric gavage; type: functional; conditions: po
Procedure, shortened: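 Rats, six per dose level, received drug as an aqueous suspension by gastric gavage before carrageenan-induced foot edema was measured. The highest dose given was 400 mg/kg.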

Rattus norvegicus [2] = assay: Antiinflammatory activity against carrageenan-induced foot edema in rat at 400 mg/kg administered via gastric gavage; type: functional, organism-based; set-up: dose 400 mg/kg
Procedure, shortened: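 Carrageenan-induced foot edema in rats. Drugs were given as an aqueous suspension by gastric gavage to six rats at each dose level.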

Rattus norvegicus [3] = assay: Analgesic activity in po dosed rat assessed as inhibition of yeast-induced inflammatory pain; type: functional
Rattus norvegicus [4] = assay: Analgesic activity in po dosed rat assessed as inhibition of adjuvant-induced arthritis pain; type: functional
Canis familiaris = assay: Analgesic activity in po dosed dog knee joint pain model; type: functional; conditions: Canis lupus familiaris
Rattus norvegicus [5] = assay: Toxicity in po dosed rat assessed as gastric hemorrhage; type: organism-based, Stomach; conditions: in vivo
[6] = target: Cyclooxygenase (Homo sapiens) (UniProt P35354+P23219)
Rattus norvegicus [7] = assay: Antipyretic activity in po dosed rat; type: functional
Rattus norvegicus [8] = assay: Toxicity in rat assessed as intestinal perforating ulcer at 1024 mg/kg, po; type: organism-based; set-up: dose 1024 mg/kg, route oral; conditions: in vivo
Rattus norvegicus [9] = assay: Toxicity in po dosed rat assessed as intestinal perforating ulcer; type: organism-based; conditions: in vivo
[10] = Plasma concentration in human at 250 mg, po after 2 hrs
[11] = Drug excretion in human urine after 96 hrs; type: ADME, tissue-based; conditions: read-out: Drug excretion
[12] = Plasma concentration in human at 500 mg, po after 2 hrs
Rattus norvegicus [13] = assay: Toxicity in rat assessed as gastric hemorrhage at 256 mg/kg, po; type: organism-based, Stomach; set-up: dose 256 mg/kg, route oral; conditions: in vivo

O=C(O)c1cc(-c2ccccc2)ccc1O
ED50 (Rattus norvegicus [1]): 54 mg/kg

O=C(O)c1cc(-c2ccc(F)cc2)ccc1O
ED50 (Rattus norvegicus [1]): 14 mg/kg

O=C(O)c1cc(-c2ccccc2)cc(F)c1O
ED50 (Rattus norvegicus [1]): 110 mg/kg

O=C(O)c1ccc(F)cc1O
ED50 (Rattus norvegicus [1]): 400 mg/kg

O=C(O)c1cc(F)ccc1O
ED50 (Rattus norvegicus [1]): 120 mg/kg

O=C(O)c1cccc(-c2ccccc2)c1O
ED50 (Rattus norvegicus [1]): 130 mg/kg

O=C(O)c1cccc(F)c1O
ED50 (Rattus norvegicus [1]): 90 mg/kg

CC(=O)Oc1c(F)cccc1C(=O)O
ED50 (Rattus norvegicus [1]): 281 mg/kg

CC(=O)Oc1ccc(-c2ccccc2)cc1C(=O)O
ED50 (Rattus norvegicus [1]): 170 mg/kg

CCCCOC(=O)Oc1ccc(-c2ccc(F)cc2)cc1C(=O)O
ED50 (Rattus norvegicus [1]): 25 mg/kg

O=C(O)c1cc(-c2ccc(Cl)cc2)ccc1O
ED50 (Rattus norvegicus [1]): 24 mg/kg

O=C(O)c1cc(-c2cccc(F)c2)ccc1O
ED50 (Rattus norvegicus [1]): 40 mg/kg

Cc1cc(F)ccc1-c1ccc(O)c(C(=O)O)c1
ED50 (Rattus norvegicus [1]): 76 mg/kg

CCOC(=O)Oc1ccc(-c2ccc(F)cc2F)cc1C(=O)O
ED50 (Rattus norvegicus [1]): 30 mg/kg

CCCCOC(=O)Oc1ccc(-c2ccc(F)cc2F)cc1C(=O)O
ED50 (Rattus norvegicus [1]): 12 mg/kg

O=C(O)c1cc(-c2c(F)c(F)c(F)c(F)c2F)ccc1O
ED50 (Rattus norvegicus [1]): 20 mg/kg

O=C(O)c1cc(-c2ccc(C(F)(F)F)cc2)ccc1O
ED50 (Rattus norvegicus [1]): 50 mg/kg

O=C(O)c1cc(-c2ccc(I)cc2)ccc1O
ED50 (Rattus norvegicus [1]): 120 mg/kg

Cc1cc(-c2ccccc2)cc(C(=O)O)c1O
ED50 (Rattus norvegicus [1]): 60 mg/kg

Cc1cc(-c2ccc(F)cc2)cc(C(=O)O)c1O
ED50 (Rattus norvegicus [1]): 60 mg/kg

O=C(O)c1ccc(-c2ccc(F)cc2)cc1O
ED50 (Rattus norvegicus [1]): 400 mg/kg

O=C(O)c1cc(-c2ccccc2F)ccc1O
ED50 (Rattus norvegicus [1]): 20 mg/kg

CC(=O)Oc1ccc(-c2ccc(F)cc2F)cc1C(=O)O
ED50 (Rattus norvegicus [1]): 27 mg/kg

O=C(O)c1ccc(-c2ccccc2)cc1O
ED50 (Rattus norvegicus [1]): 150 mg/kg

CCCc1cc(-c2ccc(F)cc2)cc(C(=O)O)c1O
Activity (Rattus norvegicus [2]): inactive

COc1cc(-c2ccc(O)c(C(=O)O)c2)ccc1F
Activity (Rattus norvegicus [2]): inactive

Cc1cc(-c2ccc(O)c(C(=O)O)c2)ccc1F
Activity (Rattus norvegicus [2]): inactive

O=C(O)c1c(O)cccc1-c1ccccc1
Activity (Rattus norvegicus [2]): inactive

O=C(O)c1c(O)cccc1F
Activity (Rattus norvegicus [2]): inactive

O=C(O)c1cc(-c2ccccc2)c(Cl)cc1O
Activity (Rattus norvegicus [2]): inactive

O=C(O)c1cc(C2CCCCC2)ccc1O
Activity (Rattus norvegicus [2]): inactive

O=C(O)c1ccc(C(F)(F)F)cc1O
Activity (Rattus norvegicus [2]): inactive

O=C(O)c1cccc(-c2ccc(Cl)cc2)c1O
Activity (Rattus norvegicus [2]): inactive

CC(=O)Oc1ccccc1C(=O)O [ASPIRIN]
ED50 (Rattus norvegicus [3]): 87 mg/kg | ED50 (Rattus norvegicus [4]): 78 mg/kg | ED50 (Canis familiaris): 68 mg/kg | ED50 (Rattus norvegicus [1]): 89 mg/kg | ED50 (Rattus norvegicus [5]): 81 mg/kg | ED50 [6]: 13 µg/mL (≈ 72.2 µM) | ED50 (Rattus norvegicus [7]): 40 mg/kg | Activity (Rattus norvegicus [8]): Non-toxic

O=C(O)c1cc(-c2ccc(F)cc2F)ccc1O [DIFLUNISAL]
ED50 (Rattus norvegicus [9]): 520 mg/kg | ED50 (Rattus norvegicus [3]): 4.6 mg/kg | ED50 (Rattus norvegicus [4]): 10.4 mg/kg | ED50 (Canis familiaris): 24 mg/kg | ED50 (Rattus norvegicus [1]): 9.8 mg/kg | ED50 [6]: 0.6 µg/mL (≈ 2.4 µM) | concentration at 2 h [10]: 30000 ng/mL | dose excreted at 96 h [11]: 95% | ED50 (Rattus norvegicus [7]): 27.8 mg/kg | concentration at 2 h [12]: 99 µg/mL | Activity (Rattus norvegicus [13]): Non-toxic

CC(=O)Oc1ccc(-c2ccc(F)cc2)cc1C(=O)O [FLUFENISAL]
ED50 (Rattus norvegicus [9]): > 512 mg/kg | ED50 (Rattus norvegicus [3]): 35 mg/kg | ED50 (Rattus norvegicus [4]): 40 mg/kg | ED50 (Rattus norvegicus [1]): 24 mg/kg | ED50 (Rattus norvegicus [5]): > 512 mg/kg | ED50 [6]: 10 µg/mL (≈ 36.5 µM) | ED50 (Rattus norvegicus [7]): 160 mg/kg

CC(C)Cc1ccc(C(C)C(=O)O)cc1 (centres undefined) [IBUPROFEN]
ED50 (Rattus norvegicus [9]): < 256 mg/kg | ED50 (Rattus norvegicus [3]): 2.6 mg/kg | ED50 (Rattus norvegicus [4]): 28 mg/kg | ED50 (Rattus norvegicus [5]): < 16 mg/kg | ED50 (Rattus norvegicus [7]): 5.9 mg/kg

COc1ccc2c(c1)c(CC(=O)O)c(C)n2C(=O)c1ccc(Cl)cc1 [INDOMETHACIN]
ED50 (Rattus norvegicus [9]): 5.2 mg/kg | ED50 (Rattus norvegicus [3]): 2.2 mg/kg | ED50 (Rattus norvegicus [4]): 0.27 mg/kg | ED50 (Canis familiaris): 1.7 mg/kg | ED50 (Rattus norvegicus [5]): 5.4 mg/kg | ED50 (Rattus norvegicus [7]): 1.8 mg/kg

O=C(O)c1ccccc1O [SALICYLIC ACID]
ED50 (Rattus norvegicus [1]): 77 mg/kg

CC1=C(CC(=O)O)c2cc(F)ccc2/C1=C\c1ccc([S+](C)[O-])cc1 (centres undefined) [SULINDAC]
ED50 (Rattus norvegicus [9]): 69 mg/kg | ED50 (Rattus norvegicus [3]): 1.7 mg/kg | ED50 (Rattus norvegicus [4]): 0.55 mg/kg | ED50 (Canis familiaris): 45 mg/kg | ED50 (Rattus norvegicus [5]): 27 mg/kg | ED50 [6]: inactive | ED50 (Rattus norvegicus [7]): 2.9 mg/kg

CC(=O)Oc1cc(C(F)(F)F)ccc1C(=O)O [TRIFLUSAL]
ED50 (Rattus norvegicus [1]): 155 mg/kg

From ChEMBL document CHEMBL3244301, “Novel analgesic-antiinflammatory salicylates” (J Med Chem, 1978)
